CHOP UPR activ – activators of apoptotic CHOP UPR arm, primary screen, cell-based, CHO-CHOP luciferase reporter, luminescence, uHTS. UPR activation; percent of tunicamycin response over DMSO baseline. AID 449763, 2010. activation, % at 10 µM. 330,000 compounds, 0.34% hits;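 active means at 10 µM dose, activation of 40% or more, normalized to positive control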;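 further: 100% = tunicamycin at 10 µg/mL and 0% = DMSO alone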
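Material: CHO-CHOP cells, stable luciferase reporter of PERK-eIF2a-CHOP signalling; quantity: 500 reporter cells seeded per well; buffer or medium: F12 medium containing 10% fetal bovine serum; compound: one dose, 10 µM in 0.5% DMSO; incubation: 6 h compound treatment, 37 °C; measured by: Steady-Glo luciferase luminescence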
Dynein transport – inhibitors of GR-EGFP nuclear translocation, primary screen, dynein cargo transport inhibitor project, imaging, high-content, 3617.4 mouse cells. test concentration mostly 20 µM; stimulated with dexamethasone, 1 µM; hits give low values. z-score, hits read low. 220,000 compounds, 0.47% hits;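 active means plate z-score of nuclear minus cytoplasmic receptor signal below a set negative limit, without overly bright fluorescence or cell loss, cut at about -3.5 in these data, passing the limit was not always enough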;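 further: z-score of nuclear minus cytoplasmic ring GR-EGFP intensity difference per well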
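Buffer or medium – tet-free medium with charcoal-stripped serum · Signal – automated 10x imaging of fixed Hoechst-stained cells · Also added – dexamethasone agonist, 1.0 µM final, for 30 min · Incubation – induction 48 h, compound 1 h, agonist 30 min · Read-out – GR-EGFP nuclear translocation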
XBP1 UPR activ – activators of adaptive XBP1 UPR arm, primary screen, cell-based, CHO-XBP1 luciferase reporter, luminescence, uHTS; IRE1-XBP1 UPR activation; percent of tunicamycin response, DMSO as zero; activation, % at 20 µM; 330,000 compounds, 0.33% hits; AID 463104, 2010;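 active means versus positive control, 20 µM dose yields 30% or more activation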;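 further: 100% = tunicamycin at 10 µg/mL and 0% = DMSO only wells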
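Material: CHO cell line with stable XBP1 luciferase reporter; schedule: 16-18 h cell attachment at 37 °C, then 6 h compound exposure; signal: glow luminescence from Steady-Glo reagent; medium: serum-containing F12 medium, 10% FBS; benchmarks: tunicamycin 10 µg/mL and vehicle-only wells; read-out: percent activation relative to tunicamycin reference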
Lmaj promast – Leishmania major promastigote growth inhibition, primary screen. Leishmania major promastigotes, resazurin fluorescence viability. inhibition, % at 10 µM. 200,000 compounds, 9% hits. AID 1063, 2008; in the data active means inhibition above about 50%;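 further: promastigotes grown with compound for 44 hours at 28 °C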
T cruzi inh – inhibitors of intracellular T. cruzi growth, primary screen, luminescence, NIH3T3 host cells. 300,000 compounds, 1.4% hits. T. cruzi beta-gal in NIH3T3, 90 h. inhibition, % (test concentration not listed). AID 1885, 2009;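 active means mean inhibition across valid replicates above about 55%, limit read from the data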;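 further: signal also drops with host cell toxicity which is not excluded here; 0% = plate median of DMSO wells and 100% = zero luminescence signal; higher percent means less beta-gal luminescence so fewer parasites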
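Test system: β-gal T. cruzi (Tulahuen C4) inside NIH/3T3 cells / Quantity: 5,000 cells/well / Measured by: luminescence from GalScreen with 0.05% NP40, read after 60 min / Medium: DMEM plus 2% FBS / Measure: parasite load inhibition, % / Reagent: Tulahuen C4 trypomastigotes, 5000/well / Schedule: co-culture of at least 90 h after 3 h attachment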
CHOP inhibitor – inhibitors of CHOP promoter induction, primary screen, cell-based, unfolded protein response, luciferase reporter. 220,000 compounds, 3.8% hits. inhibition, % at 10 µM. CHO-K1 CHOP-promoter luciferase, tunicamycin-induced, 15-18 h. AID 2732, 2010;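 active means compounds that reduced the stress-induced luciferase reporter signal by more than about 70% of percent inhibition, limit read from the data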;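 further: 0% = tunicamycin plus vehicle and 100% = wells without tunicamycin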
An asterisk follows results filed as active; · = no result given. Only a selection was taken, and hits are over-represented in it overall.

SMILES | CHOP UPR activ | Dynein transport | XBP1 UPR activ | Lmaj promast | T cruzi inh | CHOP inhibitor
CCOC(=O)c1c(NC(=O)C2COc3ccccc3O2)sc2c1CCN(Cc1ccccc1)C2 (stereo not drawn) | 4 | -0.45 | -2 | 58* | 49 | 14
Fc1ccc(/C=C2\CCCC3=C2Nc2ncnn2C3c2ccc(F)cc2)cc1 (stereo not drawn) | 15 | -3 | -1 | 73* | 23 | -10
COc1cc(/C=N/NC(=O)Nc2cccc3nsnc23)cc(OC)c1OC | · | 2.2 | · | 7 | 32 | 84*
Cc1ccc2oc(/N=C(\N)NC(=O)C(C)(C)C)nc2c1 | -8 | 0.58 | -10 | · | -43 | 86*
CCCN(CC(=O)Nc1ccccc1C)C(=O)CCl | 2 | -3.3 | -3 | 53* | 78* | -69
Cc1cc(C)c(OCCCCNCc2ccccc2)c(Cl)c1 | -2 | -0.36 | 2 | 97* | 45 | 75*
Cc1cc(NC(=O)COc2coc(CN3CCN(c4ccccc4F)CC3)cc2=O)no1 | 1 | · | -1 | · | 2 | ·
Cc1ccc(CN2CCN(Cc3ccc4cc(F)ccc4n3)CC2CCO)o1 (stereo not drawn) | -1 | 1.1 | 0 | 80* | 4 | 36
Cc1onc(-c2c(Cl)cccc2Cl)c1C(=O)N1CCN(c2ccccc2)CC1 | 0 | 0.75 | -1 | 96* | 7 | -12
CC(=O)Nc1nnc(SCc2ccc(F)cc2)s1 | 5 | -0.45 | -1 | -6 | 7 | -11
COc1ccccc1NS(=O)(=O)c1ccc(C)c(C(=O)NCC2(N(C)C)CCCCC2)c1 | -1 | · | -2 | · | · | ·
N#Cc1nc(-c2ccccc2)oc1NCCN1CCCCC1 | 1 | 0.24 | 2 | 87* | -10 | 7
CC(=O)CC1OC(=O)C(Br)=C1NCc1ccccc1 (stereo not drawn) | -5 | 3.8 | -2 | 42 | 59* | ·
COC(=O)c1cccc(Nc2ncnc3ccc(C)cc23)c1 | 0 | 0.61 | 1 | 51* | 1 | 17
COc1ccccc1Oc1ccc(S(=O)(=O)N2CCCCC2)cc1NC(=O)CCNC(C)=O | -1 | · | -6 | · | 3 | ·
CN1CCN(C(=O)c2ccc3c(c2)N(Cc2ccc(F)cc2)C(=O)c2ccccc2S3=O)CC1 (stereo not drawn) | -2 | · | 2 | · | -8 | ·
Cc1ccc[n+](CC(=O)c2ccc(-c3ccccc3)cc2)c1 | 0 | -0.052 | -1 | 100* | 15 | 2
CSC1=NC(C)(C)C=C(/C=C/c2ccc(Cl)cc2Cl)N1 | 0 | -0.89 | -2 | 72* | 0 | -25
Cc1ccc(N/C(=C\C(=O)c2ccccc2)C(=O)O)cc1 | 2 | 2.5 | -1 | 1 | 7 | -12
O=c1c2cc(NC(=S)N3CCC(N4CCCCC4)CC3)ccc2nc2n1CCCCC2 | 2 | -0.24 | 0 | -3 | 0 | 22
Cc1cc(C)nc(Nc2n[nH]c(-c3ccc(N)cc3)n2)n1 | -1 | 1.8 | 1 | 7 | -11 | -17
Cc1ccccc1-c1nc(CN2CCCC(C(=O)NCCCN3CCOCC3)C2)c(C)o1 (stereo not drawn) | -2 | -0.11 | 1 | 18 | 66* | 7
O=c1cnn(-c2ccccc2)c(-c2ccccc2)c1 | 4 | -0.31 | 4 | 82* | -5 | -18
Cn1c(=O)[nH]c(=O)c2c1nc(N1CCC(Cc3ccccc3)CC1)n2Cc1ccccc1 | 0 | 1.9 | -3 | 38 | 35 | 88*
O=C(CCc1ccccc1)N1CCN(c2ccc([N+](=O)[O-])cc2)CC1 | -1 | -0.49 | -4 | 1 | -5 | 49
SMILES | CHOP UPR activ | Dynein transport | XBP1 UPR activ | Lmaj promast | T cruzi inh | CHOP inhibitor
Cc1ccc[n+](CC(=O)c2ccc(Cl)cc2)c1 | 0 | · | -3 | · | 5 | ·
CC(C)Sc1nc2c(cnn2-c2ccccc2)c(=O)[nH]1 | -1 | -1.3 | 5 | -5 | 1 | 72*
CSc1ccccc1C(=O)NC1CCCc2ccccc21 (stereo not drawn) | -2 | · | 6 | · | 6 | ·
Cc1cccnc1NC(=O)c1ccc2c(c1)NC(=O)C(C)S2 (stereo not drawn) | 3 | · | -3 | · | -10 | ·
Cc1ccc(S(=O)(=O)N2CCCC2CNC(=O)c2ccc(F)c(F)c2)cc1 (stereo not drawn) | 0 | · | 0 | · | 4 | ·
O=C(c1ccc(COc2ccc(Cl)cc2Cl)o1)N1CCCC1 | 2 | · | 0 | · | 20 | ·
N#CCCn1cc(/C=N/O)c(-c2ccccc2)n1 | -1 | -0.38 | -1 | 0 | · | 24
CCCCC(=O)Nc1cccc(NC(=O)c2cccnc2Cl)c1 | 0 | 2 | -2 | · | -5 | 0
O=C(Cc1n[nH]c(=O)[nH]c1=O)N/N=C/c1ccccc1 | -1 | -0.68 | 0 | -6 | -19 | 16
CCCCCNc1nc(N2CCCC2)c2c(c1C#N)CCN(C)C2 | 0 | -0.42 | 2 | 56* | 52 | 67
COc1ccc(S(=O)Cc2ccc(C(=O)NC3CC3)o2)cc1 (stereo not drawn) | 0 | · | -7 | · | -10 | ·
CCCC(=O)Nc1nc(C)c(-c2csc(Nc3cc(OC)ccc3OC)n2)s1 | 2 | 1.1 | 3 | 47 | 1 | 51
CC(=O)c1ccc(Nc2ccc(-c3ccccc3F)nn2)cc1 | 5 | 0.93 | -1 | 1 | 3 | -24
O=C(N/N=C/c1ccc([N+](=O)[O-])s1)c1ccccc1Br | -1 | -0.15 | 6 | 100* | 52 | 15
CCOC(=O)C1(Cc2cccc(Cl)c2)CCCN(CCO)C1 (stereo not drawn) | -1 | -0.36 | -2 | -5 | -1 | 8
NC(=O)[C@H]1CC2(CC(c3cccc(NC(=O)COc4ccc(Cl)cc4)c3)=NO2)CN1C(=O)c1ccc(Cl)cc1 (stereo partly drawn) | 2 | 0.97 | 2 | · | 32 | 95*
CC1CCN(Cc2c(C(=O)N/N=C/c3cc(Br)ccc3O)nnn2-c2nonc2N)CC1 | -2 | · | 1 | · | 59* | ·
CCN=c1scc(-c2ccc3c(c2)NC(=O)CO3)n1N=C1CCCC1 | -2 | 0.97 | -1 | 0 | -11 | ·
Cn1c2c(c(=O)[nH]c1=O)C(c1cccc(O)c1)C1=C(N2)c2ccccc2C1=O (stereo not drawn) | · | 0.23 | · | 3 | · | 9

Screening data (PubChem BioAssay)
